Data set [1] is described as follows: Cytotoxicity against african green monkey Vero cell after 48 hrs by neutral red uptake assay. The class given is cell-based. The settings on record: chlorocebus sabaeus, Vero cells; read-out: TC50. The procedure, abridged: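 VERO kidney fibroblasts seeded at 25,000 cells/well and incubated 24 h. Compounds added, highest concentration 10 μg/mL, then 48 h further incubation. Viable cells measured by neutral red assay. IC50 taken from growth-inhibition dose curves. Doxorubicin as positive control, DMSO as vehicle control.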

The next data set relates to Candida albicans. Briefly: Antifungal activity against Candida albicans ATCC 90028 by NCCLS method. The class given is functional, organism-based. In short, it runs like this: (§1)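 Modified NCCLS microdilution for fungi. Samples in DMSO serially diluted with 0.9% saline, in duplicate, final concentrations from 20 μg/mL down. Inocula matched to 0.5 McFarland (630 nm) and diluted in Sabouraud dextrose broth. Growth, solvent and medium controls included. OD 530 nm read before and after incubation. IC50 from percent growth curve. MIC is no detectable growth. MFC is lowest concentration killing the organism.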

A further data set has as its system Cryptococcus neoformans. Briefly: Antifungal activity against Cryptococcus neoformans ATCC 90113 by NCCLS method. The class given is functional, organism-based. The procedure, abridged:
as §1

For the next data set, the system named is Aspergillus fumigatus. Briefly: Antifungal activity against Aspergillus fumigatus ATCC 204305 by NCCLS method. The class given is functional, organism-based. The procedure, abridged: as §1
Data set [2] deals with Staphylococcus aureus. Briefly: Antibacterial activity against Staphylococcus aureus ATCC 29213 by NCCLS method. The class given is functional, organism-based. The procedure, abridged:
(§2)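 Broth microdilution (modified NCCLS). Samples in DMSO serially diluted in 0.9% saline, tested in duplicate, highest final concentration 20 μg/mL. Inoculum matched to 0.5 McFarland standard by absorbance at 630 nm, then diluted in cation-adjusted Mueller–Hinton broth. Growth, solvent and medium controls on each plate. Absorbance at 530 nm read before and after incubation. IC50 taken from percent growth versus concentration plot; MIC is lowest concentration with no detectable growth; MBC is lowest concentration killing the organism.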

In data set [3] the test system is Staphylococcus aureus. Briefly: Antibacterial activity against methicillin-resistant Staphylococcus aureus ATCC 33591 by NCCLS method. The class given is functional, organism-based. In short, it runs like this: as §2
The next data set relates to Escherichia coli. Briefly: Antibacterial activity against Escherichia coli by NCCLS method. The class given is functional, organism-based. In short, it runs like this: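 Modified NCCLS broth microdilution. DMSO-dissolved samples serially diluted in 0.9% saline, tested in duplicate, final concentrations starting at 20 μg/mL. Inoculum set to 0.5 McFarland (absorbance 630 nm) and diluted in cation-adjusted Mueller–Hinton broth. Growth, solvent and medium controls on each plate. Read at 530 nm before and after incubation. IC50 from percent growth versus concentration. MIC is lowest concentration with no detectable growth.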

In data set [4] the test system is Mycobacterium intracellulare. Briefly: Antibacterial activity against Mycobacterium intracellular ATCC 23068 by alamar blue method. The class given is functional, organism-based. The procedure, abridged:
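Modified Alamar blue method (Franzblau). Samples in DMSO serially diluted in 0.9% saline, in duplicate, final concentrations starting at 20 μg/mL. Inoculum adjusted to 0.5 McFarland, then diluted in Middlebrook 7H9 with OADC enrichment plus 5% Alamar blue. Fluorescence read (ex 544/em 590 nm) before and after incubation. IC50 from percent growth versus concentration. MIC is no detectable growth.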
A general note: Resazurin is reduced to fluorescent resorufin, in cell work by metabolically active cells.

Experimental findings from ChEMBL document CHEMBL1781968, “δ-Carbolines and their ring-opened analogs: synthesis and evaluation against fungal and bacterial opportunistic pathogens” (Eur J Med Chem, 2011) are described below.

Take `COc1ccc2c(c1)c1c(ccc[n+]1C)n2CCCCCC1CCCCC1.[I-]`: in data set [1], the CC50 at 48 h is more than 10 µg/mL. Moreover, the IC50 is 7.4 µg/mL in the data set with Candida albicans; 0.7 µg/mL with Cryptococcus neoformans; 16 µg/mL in the data set on Aspergillus fumigatus; 0.7 µg/mL in the data set with Staphylococcus aureus [2]; 3.3 µg/mL with Staphylococcus aureus [3]; 12 µg/mL in the data set with Escherichia coli. The same compound came in with an IC50 in data set [4] of 1.6 µg/mL. The values for the minimal fungicidal concentration (MFC) with Candida albicans, against Cryptococcus neoformans and with Aspergillus fumigatus were more than 20 µg/mL, 1.3 µg/mL and more than 20 µg/mL, respectively. In addition, the MIC is 20 µg/mL with Candida albicans; 1.3 µg/mL in the data set on Cryptococcus neoformans; more than 20 µg/mL in the data set with Aspergillus fumigatus; 1.3 µg/mL with Staphylococcus aureus [2]; 5 µg/mL with Staphylococcus aureus [3]; more than 20 µg/mL with Escherichia coli. In addition, in data set [4], the minimum inhibitory concentration (MIC) was 2.5 µg/mL. Moreover, the minimal bactericidal concentration (MBC) in the data set on Staphylococcus aureus [2] was 20 µg/mL; with Staphylococcus aureus [3], 20 µg/mL; against Escherichia coli, more than 20 µg/mL; in data set [4], 2.5 µg/mL.

On to `C[n+]1cccc2c1c1cccc(Cl)c1n2CCCCCC1CCCCC1.[I-]`, for which the CC50 at 48 h in data set [1] is more than 10 µg/mL. Further, the IC50 is 2.5 µg/mL in the data set on Candida albicans; 0.3 µg/mL with Cryptococcus neoformans; 16 µg/mL in the data set with Aspergillus fumigatus; 0.2 µg/mL with Staphylococcus aureus [2]; 1.2 µg/mL in the data set with Staphylococcus aureus [3]; 5.7 µg/mL in the data set with Escherichia coli. For the same compound, in data set [4], the IC50 was 0.5 µg/mL. In addition, the MFC with Candida albicans was 5 µg/mL; with Cryptococcus neoformans it was 0.6 µg/mL; with Aspergillus fumigatus, 20 µg/mL. Moreover, the minimal inhibitory concentration (MIC) is 5 µg/mL against Candida albicans; 0.6 µg/mL against Cryptococcus neoformans; 20 µg/mL in the data set with Aspergillus fumigatus; 0.3 µg/mL against Staphylococcus aureus [2]; 2.5 µg/mL against Staphylococcus aureus [3]; more than 20 µg/mL against Escherichia coli. Moreover, in data set [4], inhibition of growth (MIC) required 0.6 µg/mL. In addition, the MBC in the data set on Staphylococcus aureus [2] was 10 µg/mL; against Staphylococcus aureus [3] it was 5 µg/mL; in the data set with Escherichia coli, more than 20 µg/mL; in data set [4], 5 µg/mL.

As to `C[n+]1cccc2c1c1cc(Cl)ccc1n2CCCCCC1CCCCC1.[I-]`, in data set [1], the CC50 at 48 h is more than 10 µg/mL. The IC50 stood at 2 µg/mL in the data set on Candida albicans; 0.4 µg/mL in the data set on Cryptococcus neoformans; 16 µg/mL with Aspergillus fumigatus; 0.5 µg/mL with Staphylococcus aureus [2]; 1.3 µg/mL in the data set with Staphylococcus aureus [3]; 5.9 µg/mL in the data set on Escherichia coli. Half-maximal inhibition in data set [4] (IC50) required 0.7 µg/mL. For the same compound, the minimum fungicidal concentration (MFC) is 5 µg/mL in the data set on Candida albicans, 0.6 µg/mL with Cryptococcus neoformans and 20 µg/mL against Aspergillus fumigatus. The minimum inhibitory concentration (MIC) against Candida albicans was 5 µg/mL; with Cryptococcus neoformans, 0.6 µg/mL; against Aspergillus fumigatus, 20 µg/mL; against Staphylococcus aureus [2] it was 1.3 µg/mL; in the data set with Staphylococcus aureus [3], 2.5 µg/mL; in the data set on Escherichia coli, more than 20 µg/mL. Moreover, the MIC in data set [4] worked out at 1.3 µg/mL. In addition, the MBC was 10 µg/mL in the data set with Staphylococcus aureus [2], 10 µg/mL against Staphylococcus aureus [3], more than 20 µg/mL in the data set on Escherichia coli and 2.5 µg/mL in data set [4].

For `C[n+]1cccc2c1c1cc(F)ccc1n2CCCCCC1CCCCC1.[I-]`, in data set [1], the CC50 at 48 h is more than 10 µg/mL. The 50% inhibitory concentration (IC50) with Candida albicans was 6.5 µg/mL; in the data set on Cryptococcus neoformans, 0.6 µg/mL; with Aspergillus fumigatus, 12 µg/mL; in the data set on Staphylococcus aureus [2], 0.7 µg/mL; with Staphylococcus aureus [3] it was 2.8 µg/mL; with Escherichia coli it was 13 µg/mL. In addition, the IC50 in data set [4] was 1.2 µg/mL. Also, the MFC was 20 µg/mL in the data set with Candida albicans, 1.3 µg/mL in the data set with Cryptococcus neoformans and more than 20 µg/mL against Aspergillus fumigatus. Also, the MIC in the data set with Candida albicans is 20 µg/mL; against Cryptococcus neoformans, 1.3 µg/mL; against Aspergillus fumigatus it was 20 µg/mL; with Staphylococcus aureus [2] it was 1.3 µg/mL; against Staphylococcus aureus [3], 5 µg/mL; against Escherichia coli, more than 20 µg/mL. In data set [4], this compound displayed an MIC of 2.5 µg/mL. For the same compound, the MBC against Staphylococcus aureus [2] was 20 µg/mL; against Staphylococcus aureus [3], 20 µg/mL; with Escherichia coli, more than 20 µg/mL; in data set [4] it was 5 µg/mL.

The IC50 is the concentration needed to halve the response being measured. What is called MFC is the lowest tested concentration that kills the fungus rather than only halting it. The term MIC denotes the lowest concentration that inhibits growth of the organism. Broadly, the MBC is the smallest concentration meeting the test's criterion for killing.
